Tested on: not listed separately
Experiment: Oral bioavailability in rat
Type: ADME, organism-based
Conditions: in vivo
Outline: (§1)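 Pharmacokinetics in rats, rabbits and rhesus monkeys after oral dosing in 1% methocel vehicle. Half-life and oral bioavailability were derived from the plasma profiles.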

Row | bioavailability | Structure (SMILES)
1 | 24% | CC(C)(F)C[C@H](N[C@@H](c1ccc(-c2ccc(C(C)(C)O)cc2)cc1)C(F)(F)F)C(=O)NC1(C#N)CC1
2 | 122% | CC(C)(F)C[C@H](N[C@@H](c1ccc(-c2ccc([C@@H](O)C(F)F)cc2)cc1)C(F)(F)F)C(=O)NC1(C#N)CC1
3 | 86% | CC(C)(F)C[C@H](N[C@@H](c1ccc(-c2ccc([C@H](O)C(F)F)cc2)cc1)C(F)(F)F)C(=O)NC1(C#N)CC1
4 | 8% | CC(C)(F)C[C@H](N[C@@H](c1ccc(-c2ccc(C3(C(N)=O)CC3)cc2)cc1)C(F)(F)F)C(=O)NC1(C#N)CC1

Species: Homo sapiens
Experiment: Selectivity ratio of IC50 for human cathepsin L to IC50 for humanized rabbit cathepsin K
Conditions: not given

Row | Ratio IC50 | Structure (SMILES)
5 | 28900 | CC(C)(F)C[C@H](N[C@@H](c1ccc(-c2ccc(C(C)(C)O)cc2)cc1)C(F)(F)F)C(=O)NC1(C#N)CC1
6 | 11900 | CC(C)(F)C[C@H](N[C@@H](c1ccc(-c2ccc([C@@H](O)C(F)F)cc2)cc1)C(F)(F)F)C(=O)NC1(C#N)CC1
7 | 14100 | CC(C)(F)C[C@H](N[C@@H](c1ccc(-c2ccc([C@H](O)C(F)F)cc2)cc1)C(F)(F)F)C(=O)NC1(C#N)CC1
8 | 11100 | CC(C)(F)C[C@H](N[C@@H](c1ccc(-c2ccc(C3(C(N)=O)CC3)cc2)cc1)C(F)(F)F)C(=O)NC1(C#N)CC1

Species: Homo sapiens
Experiment: Selectivity ratio of IC50 for human cathepsin S to IC50 for humanized rabbit cathepsin K
Conditions: not given

Row | Ratio IC50 | Structure (SMILES)
9 | 715 | CC(C)(F)C[C@H](N[C@@H](c1ccc(-c2ccc(C(C)(C)O)cc2)cc1)C(F)(F)F)C(=O)NC1(C#N)CC1
10 | 243 | CC(C)(F)C[C@H](N[C@@H](c1ccc(-c2ccc([C@@H](O)C(F)F)cc2)cc1)C(F)(F)F)C(=O)NC1(C#N)CC1
11 | 197 | CC(C)(F)C[C@H](N[C@@H](c1ccc(-c2ccc([C@H](O)C(F)F)cc2)cc1)C(F)(F)F)C(=O)NC1(C#N)CC1
12 | 766 | CC(C)(F)C[C@H](N[C@@H](c1ccc(-c2ccc(C3(C(N)=O)CC3)cc2)cc1)C(F)(F)F)C(=O)NC1(C#N)CC1

Tested on: not listed separately
Experiment: Oral bioavailability in rhesus monkey
Type: ADME, organism-based, Macaca mulatta
Conditions: in vivo
Outline: as §1

Row | bioavailability | Structure (SMILES)
13 | 64% | CC(C)(F)C[C@H](N[C@@H](c1ccc(-c2ccc([C@@H](O)C(F)F)cc2)cc1)C(F)(F)F)C(=O)NC1(C#N)CC1
14 | 139% | CC(C)(F)C[C@H](N[C@@H](c1ccc(-c2ccc([C@H](O)C(F)F)cc2)cc1)C(F)(F)F)C(=O)NC1(C#N)CC1

Tested on: not listed separately
Experiment: Half life in po dosed rat
Type: ADME, organism-based
Conditions: in vivo
Outline: as §1

Row | half-life | Structure (SMILES)
15 | < 1 h | CC(C)(F)C[C@H](N[C@@H](c1ccc(-c2ccc(C(C)(C)O)cc2)cc1)C(F)(F)F)C(=O)NC1(C#N)CC1
16 | 7 h | CC(C)(F)C[C@H](N[C@@H](c1ccc(-c2ccc([C@@H](O)C(F)F)cc2)cc1)C(F)(F)F)C(=O)NC1(C#N)CC1
17 | 10 h | CC(C)(F)C[C@H](N[C@@H](c1ccc(-c2ccc([C@H](O)C(F)F)cc2)cc1)C(F)(F)F)C(=O)NC1(C#N)CC1

Tested on: not listed separately
Experiment: Half life in po dosed rabbit
Type: ADME, organism-based, Oryctolagus cuniculus
Conditions: in vivo
Outline: as §1

Row | half-life | Structure (SMILES)
18 | 14 h | CC(C)(F)C[C@H](N[C@@H](c1ccc(-c2ccc([C@@H](O)C(F)F)cc2)cc1)C(F)(F)F)C(=O)NC1(C#N)CC1
19 | 8 h | CC(C)(F)C[C@H](N[C@@H](c1ccc(-c2ccc([C@H](O)C(F)F)cc2)cc1)C(F)(F)F)C(=O)NC1(C#N)CC1

Target: Cathepsin K (Homo sapiens, UniProt P43235)
Experiment: Inhibition of humanized rabbit cathepsin K
Conditions: not given

Row | IC50 | Structure (SMILES)
20 | 0.2 nM | CC(C)(F)C[C@H](N[C@@H](c1ccc(-c2ccc(C(C)(C)O)cc2)cc1)C(F)(F)F)C(=O)NC1(C#N)CC1
21 | 0.4 nM | CC(C)(F)C[C@H](N[C@@H](c1ccc(-c2ccc([C@@H](O)C(F)F)cc2)cc1)C(F)(F)F)C(=O)NC1(C#N)CC1
22 | 0.4 nM | CC(C)(F)C[C@H](N[C@@H](c1ccc(-c2ccc([C@H](O)C(F)F)cc2)cc1)C(F)(F)F)C(=O)NC1(C#N)CC1
23 | 0.2 nM | CC(C)(F)C[C@H](N[C@@H](c1ccc(-c2ccc(C3(C(N)=O)CC3)cc2)cc1)C(F)(F)F)C(=O)NC1(C#N)CC1

Species: Homo sapiens
Experiment: Selectivity ratio of IC50 for human cathepsin F to IC50 for humanized rabbit cathepsin K
Conditions: not given

Row | Ratio IC50 | Structure (SMILES)
24 | 2410 | CC(C)(F)C[C@H](N[C@@H](c1ccc(-c2ccc(C(C)(C)O)cc2)cc1)C(F)(F)F)C(=O)NC1(C#N)CC1
25 | 1460 | CC(C)(F)C[C@H](N[C@@H](c1ccc(-c2ccc([C@@H](O)C(F)F)cc2)cc1)C(F)(F)F)C(=O)NC1(C#N)CC1
26 | 1600 | CC(C)(F)C[C@H](N[C@@H](c1ccc(-c2ccc([C@H](O)C(F)F)cc2)cc1)C(F)(F)F)C(=O)NC1(C#N)CC1
27 | 2380 | CC(C)(F)C[C@H](N[C@@H](c1ccc(-c2ccc(C3(C(N)=O)CC3)cc2)cc1)C(F)(F)F)C(=O)NC1(C#N)CC1

Species: Homo sapiens
Experiment: Selectivity ratio of IC50 for human cathepsin B to IC50 for humanized rabbit cathepsin K
Conditions: not given

Row | Ratio IC50 | Structure (SMILES)
28 | 2200 | CC(C)(F)C[C@H](N[C@@H](c1ccc(-c2ccc(C(C)(C)O)cc2)cc1)C(F)(F)F)C(=O)NC1(C#N)CC1
29 | 1160 | CC(C)(F)C[C@H](N[C@@H](c1ccc(-c2ccc([C@@H](O)C(F)F)cc2)cc1)C(F)(F)F)C(=O)NC1(C#N)CC1
30 | 1470 | CC(C)(F)C[C@H](N[C@@H](c1ccc(-c2ccc([C@H](O)C(F)F)cc2)cc1)C(F)(F)F)C(=O)NC1(C#N)CC1
31 | 1560 | CC(C)(F)C[C@H](N[C@@H](c1ccc(-c2ccc(C3(C(N)=O)CC3)cc2)cc1)C(F)(F)F)C(=O)NC1(C#N)CC1

Tested on: not listed separately
Experiment: Oral bioavailability in squirrel monkey
Type: ADME, organism-based
Conditions: saimiri, in vivo

Row | bioavailability | Structure (SMILES)
32 | 5% | CC(C)(F)C[C@H](N[C@@H](c1ccc(-c2ccc(C3(C(N)=O)CC3)cc2)cc1)C(F)(F)F)C(=O)NC1(C#N)CC1

Tested on: not listed separately
Experiment: Metabolic stability in rabbit hepatocytes assessed as compound remaining
Type: ADME, cell-based, Oryctolagus cuniculus, Hepatocyte
Conditions: not given

Row | Stability | Structure (SMILES)
33 | 93% | CC(C)(F)C[C@H](N[C@@H](c1ccc(-c2ccc([C@@H](O)C(F)F)cc2)cc1)C(F)(F)F)C(=O)NC1(C#N)CC1
34 | 70% | CC(C)(F)C[C@H](N[C@@H](c1ccc(-c2ccc([C@H](O)C(F)F)cc2)cc1)C(F)(F)F)C(=O)NC1(C#N)CC1

Tested on: not listed separately
Experiment: Decrease in bone resorption assessed as corrected bone resorption measured as ratio of bone resorption IC50 x humanized rabbit cathepsin K IC50 to rabbit cathepsin K IC50 equation
Type: functional, tissue-based, Bone element
Conditions: not given

Row | IC50 | Structure (SMILES)
35 | 10 nM | CC(C)(F)C[C@H](N[C@@H](c1ccc(-c2ccc(C(C)(C)O)cc2)cc1)C(F)(F)F)C(=O)NC1(C#N)CC1
36 | 10 nM | CC(C)(F)C[C@H](N[C@@H](c1ccc(-c2ccc([C@@H](O)C(F)F)cc2)cc1)C(F)(F)F)C(=O)NC1(C#N)CC1
37 | 7 nM | CC(C)(F)C[C@H](N[C@@H](c1ccc(-c2ccc([C@H](O)C(F)F)cc2)cc1)C(F)(F)F)C(=O)NC1(C#N)CC1
38 | 12 nM | CC(C)(F)C[C@H](N[C@@H](c1ccc(-c2ccc(C3(C(N)=O)CC3)cc2)cc1)C(F)(F)F)C(=O)NC1(C#N)CC1

Tested on: not listed separately
Experiment: Metabolic stability in rhesus monkey hepatocytes assessed as compound remaining
Type: ADME, cell-based, Macaca mulatta, Hepatocyte
Conditions: not given

Row | Stability | Structure (SMILES)
39 | 93% | CC(C)(F)C[C@H](N[C@@H](c1ccc(-c2ccc([C@@H](O)C(F)F)cc2)cc1)C(F)(F)F)C(=O)NC1(C#N)CC1
40 | 88% | CC(C)(F)C[C@H](N[C@@H](c1ccc(-c2ccc([C@H](O)C(F)F)cc2)cc1)C(F)(F)F)C(=O)NC1(C#N)CC1

Tested on: not listed separately
Experiment: Half life in po dosed rhesus monkey
Type: ADME, organism-based, Macaca mulatta
Conditions: in vivo
Outline: as §1

Row | half-life | Structure (SMILES)
41 | 11 h | CC(C)(F)C[C@H](N[C@@H](c1ccc(-c2ccc([C@@H](O)C(F)F)cc2)cc1)C(F)(F)F)C(=O)NC1(C#N)CC1
42 | 6 h | CC(C)(F)C[C@H](N[C@@H](c1ccc(-c2ccc([C@H](O)C(F)F)cc2)cc1)C(F)(F)F)C(=O)NC1(C#N)CC1

Tested on: not listed separately
Experiment: Oral bioavailability in rabbit
Type: ADME, organism-based, Oryctolagus cuniculus
Conditions: in vivo
Outline: as §1

Row | bioavailability | Structure (SMILES)
43 | 70% | CC(C)(F)C[C@H](N[C@@H](c1ccc(-c2ccc([C@@H](O)C(F)F)cc2)cc1)C(F)(F)F)C(=O)NC1(C#N)CC1
44 | 132% | CC(C)(F)C[C@H](N[C@@H](c1ccc(-c2ccc([C@H](O)C(F)F)cc2)cc1)C(F)(F)F)C(=O)NC1(C#N)CC1

Tested on: Hepatocyte
Experiment: Metabolic stability in rat hepatocytes assessed as compound remaining
Type: ADME, cell-based
Conditions: not given

Row | Stability | Structure (SMILES)
45 | 95% | CC(C)(F)C[C@H](N[C@@H](c1ccc(-c2ccc([C@@H](O)C(F)F)cc2)cc1)C(F)(F)F)C(=O)NC1(C#N)CC1
46 | 94% | CC(C)(F)C[C@H](N[C@@H](c1ccc(-c2ccc([C@H](O)C(F)F)cc2)cc1)C(F)(F)F)C(=O)NC1(C#N)CC1
